Experimental data taken from ChEMBL document CHEMBL1140738, “New trisubstituted 1,2,4-triazole derivatives as potent ghrelin receptor antagonists. 3. Synthesis and pharmacological in vitro and in vivo evaluations” (J Med Chem, 2008).
Where a SMILES comes first, the peptide text is derived from it. [ ]: non-standard residue; d: D form. dTrp(2-Me) = Cc1[nH]c2ccccc2c1C[C@@H](N)C(=O)O

Tests used:
[1] = molecular target: T1, Growth hormone secretagogue receptor type 1 (Homo sapiens, UniProt Q92847); experiment: Displacement of 125I]-His9-ghrelin from human GHSR1a expressed in LLCPK1 cells; assay type: cell-based, LLC-PK1
Summary of the method: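 Competition binding with membranes from LLC PK-1 cells transiently transfected with human GHS-R1a, incubated with 125I-His9-ghrelin and increasing concentrations of compound.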

[2] = molecular target: T1, Growth hormone secretagogue receptor type 1; experiment: Agonist activity at GHSR1a expressed in CHO cells assessed as accumulation of intracellular calcium level at 10 uM relative to ghrelin; assay type: functional, cell-based
Summary of the method: (§1)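 CHO cells transiently expressing GHS-R1a; intracellular Ca2+ accumulation read as fluorescence output. Increasing agonist concentrations were tested for dose-response; single-point activation at 10^-5 M is expressed as percent of the maximal response to ghrelin at 10^-7 M (100%).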

[3] = molecular target: T1, Growth hormone secretagogue receptor type 1; experiment: Antagonist activity at GHSR1a expressed in CHO cells assessed as inhibition of ghrelin induced accumulation of intracellular calcium; assay type: functional, cell-based
Summary of the method: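 Antagonism measured in CHO cells transiently transfected with GHS-R1a: ghrelin dose-response curves of [Ca2+]i accumulation (fluorescence) run in the presence of various concentrations of test compound.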

Rattus norvegicus [4] = experiment: Effect on growth hormone secretion at 160 ug/kg, sc; assay type: functional
Summary of the method: (§2)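 Infant rats given sc injection of compound at 160 µg/kg and/or hexarelin at 80 µg/kg; plasma rat GH measured (ng/mL).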

Rattus norvegicus [5] = experiment: Effect on growth hormone secretion in infant rat at 80 ug/kg, sc at 160 ug/kg, sc in presence of hexarelin; assay type: functional; summary of the method: as §2
[6] = molecular target: T1, Growth hormone secretagogue receptor type 1; experiment: Agonist activity at GHSR1a expressed in CHO cells assessed as accumulation of intracellular calcium level; assay type: functional, cell-based; summary of the method: as §1
Rattus norvegicus [7] = experiment: Inhibition of hexarelin induced food intake per 100 gm of body weight in rat at 80 ug/kg, sc after 6 hrs; assay type: functional
Summary of the method: (§3)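 Rats dosed subcutaneously with compound (160 µg/kg alone, or graded 20, 80, 160, 320 µg/kg) with or without hexarelin 80 µg/kg sc. Cumulative food intake at 2 and 6 h expressed as g food per 100 g body weight; % variation versus hexarelin at 6 h = 100 × (compound+hexarelin − hexarelin)/hexarelin.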

Rattus norvegicus [8] = experiment: Inhibition of hexarelin induced food intake per 100 gm of body weight in rat at 20 ug/kg, sc after 6 hrs; assay type: functional; summary of the method: as §3
Rattus norvegicus [9] = experiment: Inhibition of hexarelin induced food intake per 100 gm of body weight in rat at 160 ug/kg, sc after 2 hrs; assay type: functional; summary of the method: as §3
Rattus norvegicus [10] = experiment: Inhibition of hexarelin induced food intake per 100 gm of body weight in rat at 20 ug/kg, sc after 2 hrs; assay type: functional; summary of the method: as §3
Rattus norvegicus [11] = experiment: Inhibition of hexarelin induced food intake per 100 gm of body weight in rat at 320 ug/kg, sc after 2 hrs; assay type: functional; summary of the method: as §3
Rattus norvegicus [12] = experiment: Inhibition of hexarelin induced food intake per 100 gm of body weight in rat at 80 ug/kg, sc after 2 hrs; assay type: functional; summary of the method: as §3
Rattus norvegicus [13] = experiment: Inhibition of hexarelin induced food intake per 100 gm of body weight in rat at 320 ug/kg, sc after 6 hrs; assay type: functional; summary of the method: as §3
Rattus norvegicus [14] = experiment: Inhibition of hexarelin induced food intake per 100 gm of body weight in rat at 160 ug/kg, sc after 6 hrs; assay type: functional; summary of the method: as §3
Rattus norvegicus [15] = experiment: Effect on food intake per 100 gm of body weight in rat at 80 ug/kg, sc after 6 hrs; assay type: functional; summary of the method: as §3
Rattus norvegicus [16] = experiment: Effect on growth hormone secretion in infant rat at 80 ug/kg, sc; assay type: functional; summary of the method: as §2
Rattus norvegicus [17] = experiment: Effect on food intake per 100 gm of body weight in rat at 80 ug/kg, sc after 2 hrs; assay type: functional; summary of the method: as §3

T1 sequence (Q92847 whole entry): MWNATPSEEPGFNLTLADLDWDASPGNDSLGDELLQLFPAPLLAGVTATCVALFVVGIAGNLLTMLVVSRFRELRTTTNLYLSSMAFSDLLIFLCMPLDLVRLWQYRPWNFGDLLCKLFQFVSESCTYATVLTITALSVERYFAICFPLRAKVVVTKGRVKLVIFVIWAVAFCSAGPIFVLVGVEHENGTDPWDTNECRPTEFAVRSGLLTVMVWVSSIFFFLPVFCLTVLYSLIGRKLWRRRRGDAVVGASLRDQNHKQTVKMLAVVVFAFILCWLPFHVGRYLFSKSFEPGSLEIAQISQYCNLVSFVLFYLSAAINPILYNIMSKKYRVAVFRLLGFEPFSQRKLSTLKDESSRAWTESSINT

| Structure (SMILES) | IC50 [1] | Activity [2] | Kb [3] | also measured |
| --- | --- | --- | --- | --- |
| CCc1ccc(Cn2c(CCc3ccccc3)nnc2[C@@H](Cc2c[nH]c3ccccc23)NC(=O)Cc2cccnc2)cc1 | 480 nM | 3% |  |  |
| COc1ccc(-n2c(CCc3ccccc3)nnc2[C@@H](Cc2c[nH]c3ccccc23)NC(=O)c2ccccn2)c(OC)c1 | 33 nM | 0% | 65 nM |  |
| COc1ccc(Cn2c(CCc3ccccc3)nnc2[C@@H](Cc2c[nH]c3ccccc23)NC(=O)CCc2cccnc2)cc1 | 177 nM | 5% |  |  |
| COc1ccc(Cn2c(CCc3ccccc3)nnc2[C@@H](Cc2c[nH]c3ccccc23)NC(=O)C(C)(C)N)c(OC)c1 | 60 nM | 0% | 17 nM |  |
| O=C(N[C@H](Cc1c[nH]c2ccccc12)c1nnc(CCc2c[nH]c3ccccc23)n1-c1ccccc1)c1ccccn1 | 160 nM | 0% |  |  |
| CCc1ccc(Cn2c(CCc3ccccc3)nnc2[C@@H](Cc2c[nH]c3ccccc23)NC(=O)c2cnccn2)cc1 | 89 nM | 0% | 76 nM |  |
| COc1ccc(Cn2c(CCc3ccccc3)nnc2[C@@H](Cc2c[nH]c3ccccc23)NC(=O)C(C)(C)N)cc1 | 11 nM | 0% | 5 nM | Activity (Rattus norvegicus [4]): 5.28 ng/mL; Activity (Rattus norvegicus [5]): 220.52 ng/mL |
| COc1ccc(Cn2c(CCc3ccccc3)nnc2[C@@H](Cc2c[nH]c3ccccc23)NC(=O)c2ccccc2)c(OC)c1 | 11.8 nM | 31% |  | EC50 [6]: 16 nM |
| COc1ccc(Cn2c(CCc3ccccc3)nnc2[C@@H](Cc2c[nH]c3ccccc23)NC(=O)c2ccccn2)cc1 | 0.7 nM | 0% | 12 nM |  |
| COc1ccc(-n2c(CCc3ccccc3)nnc2[C@@H](Cc2c[nH]c3ccccc23)NC(=O)c2cnccn2)c(OC)c1 | 300 nM | 1% |  |  |
| COc1ccc(Cn2c(CCc3ccccc3)nnc2[C@@H](Cc2c[nH]c3ccccc23)NC(=O)Cc2cccnc2)cc1 | 29 nM | 3% | 93 nM |  |
| COc1ccc(Cn2c(CCc3c[nH]c4ccccc34)nnc2[C@@H](Cc2c[nH]c3ccccc23)NC(=O)C(C)(C)N)c(OC)c1 | 108 nM | 0% | 14 nM |  |
| CCc1ccc(Cn2c(CCc3ccccc3)nnc2[C@@H](Cc2c[nH]c3ccccc23)NC(=O)Cc2ccccn2)cc1 | 51 nM | 0% | 124 nM |  |
| COc1ccc(Cn2c(CCc3ccccc3)nnc2[C@@H](Cc2c[nH]c3ccccc23)NC(=O)c2ccncc2)cc1 | 220 nM | 0% |  |  |
| CCc1ccc(-n2c(CCc3c[nH]c4ccccc34)nnc2[C@@H](Cc2c[nH]c3ccccc23)NC(=O)c2ccccn2)cc1 | 49 nM | 0% | 129 nM |  |
| O=C(N[C@H](Cc1c[nH]c2ccccc12)c1nnc(CCc2ccccc2)n1-c1ccccc1)c1ccccn1 | 105 nM | 0% |  |  |
| CCc1ccc(-n2c(CCc3c[nH]c4ccccc34)nnc2[C@@H](Cc2c[nH]c3ccccc23)NC(=O)Cc2ccccn2)cc1 | 96 nM | 0% | 34 nM |  |

| Structure (SMILES) | IC50 [1] | Activity [2] | Kb [3] | also measured |
| --- | --- | --- | --- | --- |
| COc1ccc(Cn2c(CCc3c[nH]c4ccccc34)nnc2[C@@H](Cc2c[nH]c3ccccc23)NC(=O)c2cnccn2)c(OC)c1 | 18.5 nM | 0% | 97 nM | Activity (Rattus norvegicus [7]): 0.23 g; Activity (Rattus norvegicus [8]): 0.66 g; inhibition in vivo at 0.02 mg/kg (Rattus norvegicus [8]; Rattus norvegicus, sc, 6 h): 47%; Activity (Rattus norvegicus [9]): 0.29 g; Activity (Rattus norvegicus [10]): 0.66 g; Activity (Rattus norvegicus [11]): 0.2 g; Activity (Rattus norvegicus [12]): 0.23 g; Activity (Rattus norvegicus [4]): 15.32 ng/mL; Activity (Rattus norvegicus [5]): 173.61 ng/mL; Activity (Rattus norvegicus [13]): 0.21 g; Activity (Rattus norvegicus [14]): 0.31 g |
| COc1ccc(Cn2c(CCc3c[nH]c4ccccc34)nnc2[C@@H](Cc2c[nH]c3ccccc23)NC(=O)[C@H]2CCCC[C@H]2N)c(OC)c1 | 140 nM | 4% | 140 nM |  |
| COc1ccc(Cn2c(CCc3c[nH]c4ccccc34)nnc2[C@@H](Cc2c[nH]c3ccccc23)NC(=O)Cc2ccncc2)cc1 | 76 nM | 3% | 10 nM |  |
| CCc1ccc(Cn2c(CCc3ccccc3)nnc2[C@@H](Cc2c[nH]c3ccccc23)NC(=O)c2ccncc2)cc1 | > 1000 nM | 0% |  |  |
| CCc1ccc(Cn2c(CCc3ccccc3)nnc2[C@@H](Cc2c[nH]c3ccccc23)NC(=O)c2ccccn2)cc1 | 67 nM | 0% | 513 nM |  |
| COc1ccc(Cn2c(CCc3c[nH]c4ccccc34)nnc2[C@@H](Cc2c[nH]c3ccccc23)NC(=O)C2CCNCC2)cc1 | 0.6 nM |  |  | EC50 [6]: 1.6 nM |
| COc1ccc(Cn2c(CCc3c[nH]c4ccccc34)nnc2[C@@H](Cc2c[nH]c3ccccc23)NC(=O)c2ccccn2)cc1 | 1.9 nM | 0% | 102 nM |  |
| Cc1[nH]c2ccccc2c1C[C@@H](NC(=O)[C@@H](N)Cc1c[nH]cn1)C(=O)N[C@@H](C)C(=O)N[C@@H](Cc1c[nH]c2ccccc12)C(=O)N[C@H](Cc1ccccc1)C(=O)N[C@@H](CCCCN)C(N)=O [EXAMORELIN] (H-H[dTrp(2-Me)]AW[dF]K-NH2) |  |  |  | Activity (Rattus norvegicus [15]): 1.45 g; Activity (Rattus norvegicus [16]): 253.82 ng/mL; Activity (Rattus norvegicus [17]): 1.06 g |
| COc1ccc(Cn2c(CCc3ccccc3)nnc2[C@@H](Cc2c[nH]c3ccccc23)NC(=O)Cc2ccccn2)cc1 | 3 nM | 6% | 6 nM |  |
| O=C(Cc1ccccn1)N[C@H](Cc1c[nH]c2ccccc12)c1nnc(CCc2ccccc2)n1-c1ccccc1 | 700 nM | 0% |  |  |
| O=C(Cc1ccccn1)N[C@H](Cc1c[nH]c2ccccc12)c1nnc(CCc2c[nH]c3ccccc23)n1Cc1ccccc1 | 61 nM | 4% | 41 nM |  |
| COc1ccc(Cn2c(CCc3ccccc3)nnc2[C@@H](Cc2c[nH]c3ccccc23)NCc2ccccc2)c(OC)c1 | > 1000 nM | 20% |  |  |
| COc1ccc(Cn2c(CCc3c[nH]c4ccccc34)nnc2[C@@H](Cc2c[nH]c3ccccc23)NC(=O)Cc2ccccn2)c(OC)c1 | 34 nM | 0% | 14 nM |  |
| COc1ccc(Cn2c(CCc3c[nH]c4ccccc34)nnc2[C@@H](Cc2c[nH]c3ccccc23)NC(=O)c2ccccn2)c(OC)c1 | 1.8 nM | 0% | 19 nM |  |
| COc1ccc(Cn2c(CCc3ccccc3)nnc2[C@@H](Cc2c[nH]c3ccccc23)NC(=O)Cc2ccncc2)cc1 | 270 nM | 6% |  |  |
| COc1ccc(Cn2c(CCc3ccccc3)nnc2[C@@H](Cc2c[nH]c3ccccc23)NC(=O)c2ccncc2)c(OC)c1 | 58 nM | 0% | 93 nM |  |
